According to ChEMBL document CHEMBL1145822, “4-Aryl-3-(hydroxyalkyl)quinolin-2-ones: novel maxi-K channel opening relaxants of corporal smooth muscle targeted for erectile dysfunction” (J Med Chem, 2003):

Key:
Type in all cases: functional
[1] = species on record: Oryctolagus cuniculus; assay: Percentage inhibition of isometric force in response to 10 uM compound in isolated rabbit corpus cavernosum precontracted with 3 uM phenylephrine
Summary of the method: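 New Zealand white rabbit (3.4–3.7 kg) corpus cavernosum strips (3–5 mm) in oxygenated modified Krebs Henseleit bicarbonate buffer, 37 °C, equilibrated ≥1 h at 1.0 g resting tension; contracted with phenylephrine 3 μM to steady force before compound; isometric force read; percent inhibition of phenylephrine-induced force relative to vehicle control.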

[2] = species on record: Xenopus laevis; assay: Effect of compound (20 uM) on maxi-K-mediated outward current in Xenopus laevis oocytes expressing the cloned hSlo maxi-K channels was determined
Summary of the method: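 Two-electrode voltage clamp of Xenopus laevis oocytes expressing cloned hSlo maxi-K channels; single 20 μM drug concentration applied, measuring iberiotoxin-sensitive outward K⁺ current in at least five oocytes per compound; result given as mean percent change in hSlo current versus drug-free control (100%).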

[3] = species on record: Oryctolagus cuniculus; assay: Tested for concentration dependent relaxation over a period of 90 min in isolated rabbit corpus cavernosum.; details: 1.5 h

SMILES | Inhibition [1] | Increase [2] | IC50 [3]
COc1ccc(Cl)cc1-c1c(CCO)c(O)nc2ccc(C(F)(F)F)cc12 | 26.8% | 211% | –
OC/C=C/c1c(O)nc2ccc(C(F)(F)F)cc2c1-c1cc(Cl)ccc1O | 46% | 257% | –
OCc1c(O)nc2ccc(C(F)(F)F)cc2c1-c1cc(Cl)ccc1O | 36% | 198% | –
O=c1[nH]c2cc(C(F)(F)F)ccc2n1-c1cc(Cl)ccc1O | 31% | 132% | –
COc1ccc(Cl)cc1-c1c(CCCO)c(O)nc2ccc(C(F)(F)F)cc12 | 35.7% | 258% | –
O=c1[nH]c2ccc(C(F)(F)F)cc2c(-c2cc(Cl)ccc2O)c1CCO [BMS-223131] | 83.7% | 378% | 5 µM
OCCCc1c(O)nc2ccc(C(F)(F)F)cc2c1-c1cc(Cl)ccc1O | 43% | 292% | –
COc1ccc(Cl)cc1-c1c(/C=C/CO)c(O)nc2ccc(C(F)(F)F)cc12 | 31.8% | 223% | –
COc1ccc(Cl)cc1-c1c(CO)c(O)nc2ccc(C(F)(F)F)cc12 | – | 114% | –
